Experiments:
Canis familiaris [1] = assay: Inhibition of ex vivo platelet aggregation in dogs after 24 hr of administration of iv bolus dose of 0.025 mg/kg; type: functional; settings: Canis lupus familiaris
Outline: (§1)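 Dogs received an iv bolus, mostly 0.025 mg/kg, with some tested at 0.05 mg/kg. Blood was sampled at 1, 5 and 24 h postdose. Ex vivo platelet aggregation was stimulated with ADP (100 μM) and reported as % inhibition; n = 2.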

Homo sapiens = species on record: Homo sapiens; assay: The compound was tested for their ability to inhibit ADP-stimulated platelet aggregation in human platelet rich plasma; type: functional
Outline: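 IC50 for inhibition of ADP-induced aggregation in human platelet-rich plasma, determined in three donors.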

Canis familiaris [2] = assay: Inhibition of ex vivo platelet aggregation in dogs after 24 hr of administration of iv bolus dose of 0.05 mg/kg; type: functional; settings: Canis lupus familiaris; outline: as §1
Canis familiaris [3] = assay: Inhibition of ex vivo platelet aggregation in dogs after 1 hr of administration of oral dose of 0.1 mg/kg; settings: Canis lupus familiaris
Canis familiaris [4] = assay: Inhibition of ex vivo platelet aggregation in dogs after 24 hr of administration of oral dose of 0.1 mg/kg; settings: Canis lupus familiaris
Canis familiaris [5] = assay: Inhibition of ex vivo platelet aggregation in dogs after 6 hr of administration of oral dose of 0.1 mg/kg; settings: Canis lupus familiaris
Canis familiaris [6] = assay: Compounds having IC50 values less than 100 nM in the PRP assay were assessed for their ability to inhibit ex vivo platelet aggregation in dogs after 5 hr of administration of iv bolus dose of 0.025 mg/kg; type: functional; settings: Canis lupus familiaris; outline: as §1
[7] = biological target: Integrin alpha-IIb/beta-3 (Canis familiaris); assay: Dissociation constant for unactivated Fibrinogen Receptor
Canis familiaris [8] = species on record: Canis familiaris; assay: The compound was tested for their ability to inhibit ADP-stimulated platelet aggregation in dog platelet rich plasma; type: functional; settings: Canis lupus familiaris
[9] = biological target: Integrin alpha-IIb/beta-3 (Canis familiaris); assay: Dissociation constant for activated Fibrinogen Receptor
Canis familiaris [10] = assay: Inhibition of ex vivo platelet aggregation in dogs after 2 hr of administration of oral dose of 0.1 mg/kg; settings: Canis lupus familiaris
Canis familiaris [11] = assay: Inhibition of ex vivo platelet aggregation in dogs after 24 hr of administration of oral dose of 0.1 mg/kg; type: functional; settings: Canis lupus familiaris
Canis familiaris [12] = assay: Inhibition of ex vivo platelet aggregation in dogs after 6 hr of administration of oral dose of 0.1 mg/kg; settings: Canis lupus familiaris; remark: listed apart in the source
Integrin alpha-V/beta-3 = Integrin alpha-V/beta-3 (Homo sapiens, UniProt P05106+P06756); assay: Inhibitory activity against […] integrin; type: protein-complex assay
Chain of Integrin alpha-V/beta-3 (P05106 27-788 limits assumed): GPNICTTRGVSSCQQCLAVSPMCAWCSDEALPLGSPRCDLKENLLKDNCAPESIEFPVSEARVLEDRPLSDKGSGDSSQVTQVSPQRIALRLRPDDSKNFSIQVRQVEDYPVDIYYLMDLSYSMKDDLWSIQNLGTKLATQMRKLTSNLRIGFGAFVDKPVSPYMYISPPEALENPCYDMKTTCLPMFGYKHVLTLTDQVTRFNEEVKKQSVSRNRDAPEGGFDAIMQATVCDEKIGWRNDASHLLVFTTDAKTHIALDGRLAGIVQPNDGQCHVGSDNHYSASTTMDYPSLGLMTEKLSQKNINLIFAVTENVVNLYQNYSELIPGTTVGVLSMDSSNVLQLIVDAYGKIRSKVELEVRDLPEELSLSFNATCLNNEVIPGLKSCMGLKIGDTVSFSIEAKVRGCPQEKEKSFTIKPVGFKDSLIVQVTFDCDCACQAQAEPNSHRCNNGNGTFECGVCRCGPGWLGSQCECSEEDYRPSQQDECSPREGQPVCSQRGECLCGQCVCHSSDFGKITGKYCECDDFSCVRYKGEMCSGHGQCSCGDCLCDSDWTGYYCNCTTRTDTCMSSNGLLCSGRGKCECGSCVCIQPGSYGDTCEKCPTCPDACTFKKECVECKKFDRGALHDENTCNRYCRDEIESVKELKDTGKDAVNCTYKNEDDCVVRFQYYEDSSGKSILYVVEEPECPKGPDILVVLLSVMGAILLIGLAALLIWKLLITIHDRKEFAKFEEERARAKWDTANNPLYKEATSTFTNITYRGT
Chain of Integrin alpha-V/beta-3 (P06756 31-889 limits assumed): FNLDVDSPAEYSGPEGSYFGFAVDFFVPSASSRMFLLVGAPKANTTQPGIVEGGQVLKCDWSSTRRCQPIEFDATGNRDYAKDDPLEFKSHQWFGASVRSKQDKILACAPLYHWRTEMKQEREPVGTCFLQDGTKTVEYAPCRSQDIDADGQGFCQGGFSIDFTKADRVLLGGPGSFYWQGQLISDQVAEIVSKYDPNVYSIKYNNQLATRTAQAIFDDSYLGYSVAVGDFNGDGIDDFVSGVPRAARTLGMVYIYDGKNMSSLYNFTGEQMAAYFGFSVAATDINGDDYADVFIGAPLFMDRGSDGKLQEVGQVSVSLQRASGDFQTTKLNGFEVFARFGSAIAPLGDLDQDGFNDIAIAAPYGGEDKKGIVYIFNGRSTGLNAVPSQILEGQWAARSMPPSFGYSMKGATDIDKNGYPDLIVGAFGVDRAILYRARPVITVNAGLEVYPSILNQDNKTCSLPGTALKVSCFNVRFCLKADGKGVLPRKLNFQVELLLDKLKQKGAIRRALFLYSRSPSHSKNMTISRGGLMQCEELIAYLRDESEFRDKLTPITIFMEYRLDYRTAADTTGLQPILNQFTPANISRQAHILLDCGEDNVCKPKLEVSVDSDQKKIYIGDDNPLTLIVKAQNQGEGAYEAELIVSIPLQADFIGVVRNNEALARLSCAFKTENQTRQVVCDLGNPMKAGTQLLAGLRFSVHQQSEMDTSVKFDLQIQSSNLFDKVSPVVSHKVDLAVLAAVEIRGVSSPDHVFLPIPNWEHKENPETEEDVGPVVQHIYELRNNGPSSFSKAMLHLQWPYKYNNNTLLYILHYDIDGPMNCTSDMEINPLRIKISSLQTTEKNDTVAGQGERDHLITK
Chain of Integrin alpha-V/beta-3 (P06756 891-1048 limits assumed): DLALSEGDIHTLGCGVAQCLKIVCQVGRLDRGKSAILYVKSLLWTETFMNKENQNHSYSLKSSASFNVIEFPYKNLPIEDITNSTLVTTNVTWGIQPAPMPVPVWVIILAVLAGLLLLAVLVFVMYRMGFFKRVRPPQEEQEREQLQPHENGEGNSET

[13] = biological target: Integrin alpha-5/beta-1 (Homo sapiens) (UniProt P05556+P08648); assay: Inhibitory activity against alpha5-beta1 integrin at 10 uM
Canis familiaris [14] = assay: Inhibition of ex vivo platelet aggregation in dogs after 1 hr of administration of oral dose of 0.1 mg/kg; type: functional; settings: Canis lupus familiaris
Integrin alpha-4/beta-1 = Integrin alpha-4/beta-1 (Homo sapiens, UniProt P05556+P13612); assay: Inhibitory activity against alpha4-beta1 integrin; type: protein-complex assay
Chain of Integrin alpha-4/beta-1 (P05556 whole entry): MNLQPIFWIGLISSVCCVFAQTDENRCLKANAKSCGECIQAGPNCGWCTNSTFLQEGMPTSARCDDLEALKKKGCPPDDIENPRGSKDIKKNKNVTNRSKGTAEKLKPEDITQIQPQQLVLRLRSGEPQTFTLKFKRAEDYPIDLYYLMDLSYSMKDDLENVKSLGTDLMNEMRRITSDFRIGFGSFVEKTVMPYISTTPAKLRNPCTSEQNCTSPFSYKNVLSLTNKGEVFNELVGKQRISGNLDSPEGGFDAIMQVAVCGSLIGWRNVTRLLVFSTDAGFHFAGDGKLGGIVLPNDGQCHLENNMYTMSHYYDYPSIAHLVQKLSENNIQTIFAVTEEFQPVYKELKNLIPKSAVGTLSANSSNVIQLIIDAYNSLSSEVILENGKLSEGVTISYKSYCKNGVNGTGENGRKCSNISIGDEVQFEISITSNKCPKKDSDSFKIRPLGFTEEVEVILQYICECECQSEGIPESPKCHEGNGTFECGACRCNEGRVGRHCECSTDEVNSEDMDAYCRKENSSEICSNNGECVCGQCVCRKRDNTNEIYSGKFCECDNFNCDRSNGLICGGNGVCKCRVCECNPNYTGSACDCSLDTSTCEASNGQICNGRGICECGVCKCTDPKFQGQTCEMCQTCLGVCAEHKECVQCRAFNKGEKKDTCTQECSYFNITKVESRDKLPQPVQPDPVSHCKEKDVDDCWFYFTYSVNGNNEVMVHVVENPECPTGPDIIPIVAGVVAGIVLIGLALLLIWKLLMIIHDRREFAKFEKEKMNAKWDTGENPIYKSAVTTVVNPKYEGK
Chain of Integrin alpha-4/beta-1 (P13612 whole entry): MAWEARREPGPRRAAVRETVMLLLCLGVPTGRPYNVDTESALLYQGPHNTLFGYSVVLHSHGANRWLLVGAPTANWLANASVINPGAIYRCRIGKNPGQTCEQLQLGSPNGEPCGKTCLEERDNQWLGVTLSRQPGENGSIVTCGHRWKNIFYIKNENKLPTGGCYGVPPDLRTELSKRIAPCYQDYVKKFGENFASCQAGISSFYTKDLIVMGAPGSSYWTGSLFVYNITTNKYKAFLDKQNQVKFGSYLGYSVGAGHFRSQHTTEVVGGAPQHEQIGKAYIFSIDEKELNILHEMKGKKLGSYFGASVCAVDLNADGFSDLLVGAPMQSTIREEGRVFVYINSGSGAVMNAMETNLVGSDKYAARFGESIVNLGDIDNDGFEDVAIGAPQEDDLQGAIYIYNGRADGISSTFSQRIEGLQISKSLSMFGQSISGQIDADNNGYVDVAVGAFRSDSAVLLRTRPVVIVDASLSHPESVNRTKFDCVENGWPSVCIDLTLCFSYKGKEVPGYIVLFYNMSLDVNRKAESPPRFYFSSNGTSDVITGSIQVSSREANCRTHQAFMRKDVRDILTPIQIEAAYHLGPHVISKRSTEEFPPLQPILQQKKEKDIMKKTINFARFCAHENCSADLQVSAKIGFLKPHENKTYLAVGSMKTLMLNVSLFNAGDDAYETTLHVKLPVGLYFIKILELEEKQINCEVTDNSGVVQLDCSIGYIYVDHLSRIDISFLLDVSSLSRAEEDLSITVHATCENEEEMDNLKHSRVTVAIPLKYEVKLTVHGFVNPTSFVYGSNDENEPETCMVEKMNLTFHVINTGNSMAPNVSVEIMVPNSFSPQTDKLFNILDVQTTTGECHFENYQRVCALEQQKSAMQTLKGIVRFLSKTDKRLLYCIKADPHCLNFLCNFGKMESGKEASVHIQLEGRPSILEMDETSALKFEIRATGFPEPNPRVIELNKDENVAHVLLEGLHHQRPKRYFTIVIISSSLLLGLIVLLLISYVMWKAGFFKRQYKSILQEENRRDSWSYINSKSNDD

[15] = biological target: Integrin alpha-V/beta-5 (Homo sapiens) (UniProt P06756+P18084); assay: Inhibitory activity against alphaV-beta5 integrin at 10 uM; type: protein-complex assay
[16] = biological target: Integrin alpha-IIb/beta-3 (Canis familiaris); assay: Dissociation constant for unactivated Fibrinogen Receptor; remark: listed apart in the source
Canis familiaris [17] = assay: Inhibition of ex vivo platelet aggregation in dogs after 6 hr of administration of oral dose of 0.1 mg/kg; settings: Canis lupus familiaris; remark: listed apart in the source

## N=C(N)c1ccc(C2=NOC(CC(=O)NC[C@H](NS(=O)(=O)c3ccccc3-c3ccccc3)C(=O)O)C2)cc1 (stereo partly drawn)
Canis familiaris [1]
  inhibition in vivo at 0.025 mg/kg: 65%
Homo sapiens
  IC50: 80 nM

## Cc1cccc(S(=O)(=O)N[C@@H](CNC(=O)Cc2cc(-c3ccc(C(=N)N)cc3)no2)C(=O)O)c1
Homo sapiens
  IC50: 69 nM

## N=C(N)c1ccc(C2=NOC(CC(=O)NC[C@H](NS(=O)(=O)c3cccc(C(F)(F)F)c3)C(=O)O)C2)cc1 (stereo partly drawn)
Homo sapiens
  IC50: 120 nM

## N=C(N)c1ccc(C2=NOC(CC(=O)NC[C@H](NS(=O)(=O)c3cccc(Br)c3)C(=O)O)C2)cc1 (stereo partly drawn)
Homo sapiens
  IC50: 60 nM

## CCCc1ccc(S(=O)(=O)N[C@@H](CNC(=O)CC2CC(c3ccc(C(=N)N)cc3)=NO2)C(=O)O)cc1 (stereo partly drawn)
Homo sapiens
  IC50: 130 nM

## Cc1ccc(S(=O)(=O)N[C@@H](CNC(=O)CC2CC(c3ccc(C(=N)N)cc3)=NO2)C(=O)O)cc1 (stereo partly drawn)
Homo sapiens
  IC50: 37 nM

## Cc1ccccc1S(=O)(=O)N[C@@H](CNC(=O)C[C@@H]1CC(c2ccc(C(=N)N)cc2)=NO1)C(=O)O
Homo sapiens
  IC50: 110 nM

## CC(C)CNS(=O)(=O)N[C@@H](CNC(=O)CC1CC(c2ccc(C(=N)N)cc2)=NO1)C(=O)O (stereo partly drawn)
Homo sapiens
  IC50: 52 nM

## N=C(N)c1ccc(C2=NOC(CC(=O)NC[C@H](NS(=O)(=O)c3cnn(-c4ccccc4)c3)C(=O)O)C2)cc1 (stereo partly drawn)
Homo sapiens
  IC50: 72 nM

## Cc1cccc(S(=O)(=O)N[C@@H](CNC(=O)C[C@@H]2CC(c3ccc(C(=N)N)cc3)=NO2)C(=O)O)c1 [listing 1 of 2 here]
Canis familiaris [1]
  inhibition in vivo at 0.025 mg/kg: 16%

## Cc1noc(C)c1S(=O)(=O)N[C@@H](CNC(=O)CC1CC(c2ccc(C(=N)N)cc2)=NO1)C(=O)O (stereo partly drawn)
Canis familiaris [1]
  inhibition in vivo at 0.025 mg/kg: 33%
Homo sapiens
  IC50: 34 nM

## N=C(N)c1ccc(C2=NOC(CC(=O)NC[C@H](NS(=O)(=O)c3cccc4ccccc34)C(=O)O)C2)cc1 (stereo partly drawn)
Homo sapiens
  IC50: 55 nM

## Cc1cccc(S(=O)(=O)N(C)[C@@H](CNC(=O)C[C@H]2CC(c3ccc(C(=N)N)cc3)=NO2)C(=O)O)c1
Homo sapiens
  IC50: 95 nM

## Cc1ccc(S(=O)(=O)N[C@@H](CNC(=O)CC2CC(c3ccc(C(=N)N)cc3)=NO2)C(=O)O)o1 (stereo partly drawn)
Homo sapiens
  IC50: 160 nM

## N=C(N)c1ccc(C2=NO[C@@H](CC(=O)NC[C@H](NS(=O)(=O)c3ccccc3C(F)(F)F)C(=O)O)C2)cc1
Homo sapiens
  IC50: 89 nM

## N=C(N)c1ccc(C2=NOC(CC(=O)NC[C@H](NS(=O)(=O)c3ccccc3Br)C(=O)O)C2)cc1 (stereo partly drawn)
Canis familiaris [2]
  inhibition in vivo at 0.05 mg/kg: 100%
Homo sapiens
  IC50: 36 nM

## Cc1ccccc1S(=O)(=O)N[C@@H](CNC(=O)C[C@H]1CC(c2ccc(C(=N)N)cc2)=NO1)C(=O)O
Canis familiaris [3]
  inhibition in vivo at 0.1 mg/kg: 39%
Canis familiaris [4]
  inhibition in vivo at 0.1 mg/kg: 65%
Canis familiaris [5]
  inhibition in vivo at 0.1 mg/kg: 92%
Homo sapiens
  IC50: 130 nM

## N=C(N)c1ccc(C2=NOC(CC(=O)NC[C@H](NS(=O)(=O)c3ccc(C(F)(F)F)cc3)C(=O)O)C2)cc1 (stereo partly drawn)
Homo sapiens
  IC50: 170 nM

## Cc1ccccc1S(=O)(=O)N[C@@H](CNC(=O)CC1CC(c2ccc(C(=N)N)cc2)=NO1)C(=O)O (stereo partly drawn)
Canis familiaris [6]
  inhibition in vivo at 0.025 mg/kg: 97%
Canis familiaris [1]
  inhibition in vivo at 0.025 mg/kg: 99%
Homo sapiens
  IC50: 41 nM

## N=C(N)c1ccc(C2=NOC(CC(=O)NC[C@H](NS(=O)(=O)c3cccc4cccnc34)C(=O)O)C2)cc1 (stereo partly drawn)
Canis familiaris [1]
  inhibition in vivo at 0.025 mg/kg: 67%
Homo sapiens
  IC50: 81 nM

## Cc1noc(C)c1S(=O)(=O)N[C@@H](CNC(=O)C[C@@H]1CC(c2ccc(C(=N)N)cc2)=NO1)C(=O)O
[7]
  Kd: 3.7 nM
Canis familiaris [8]
  IC50: 21 nM
[9]
  Kd: 2.7 nM
Homo sapiens
  IC50: 29 nM

## Cc1ccc(NS(=O)(=O)N[C@@H](CNC(=O)CC2CC(c3ccc(C(=N)N)cc3)=NO2)C(=O)O)cc1 (stereo partly drawn)
Homo sapiens
  IC50: 72 nM

## N=C(N)c1ccc(C2=NOC(CC(=O)NC[C@H](NS(=O)(=O)c3ccc(Br)cc3)C(=O)O)C2)cc1 (stereo partly drawn)
Homo sapiens
  IC50: 51 nM

## N=C(N)c1ccc(C2=NOC(CC(=O)NC[C@H](NS(=O)(=O)Cc3ccccc3)C(=O)O)C2)cc1 (stereo partly drawn)
Canis familiaris [1]
  inhibition in vivo at 0.025 mg/kg: 26%
Homo sapiens
  IC50: 39 nM

## Cc1cccc(S(=O)(=O)N[C@@H](CNC(=O)C[C@@H]2CC(c3ccc(C(=N)N)cc3)=NO2)C(=O)O)c1 [listing 2 of 2 here]
Homo sapiens
  IC50: 35 nM

## CCCS(=O)(=O)N[C@@H](CNC(=O)CC1CC(c2ccc(C(=N)N)cc2)=NO1)C(=O)O (stereo partly drawn)
Homo sapiens
  IC50: 17 nM

## CC(=O)Nc1cnc(S(=O)(=O)N[C@@H](CNC(=O)CC2CC(c3ccc(C(=N)N)cc3)=NO2)C(=O)O)s1 (stereo partly drawn)
Canis familiaris [1]
  inhibition in vivo at 0.025 mg/kg: 68%
Homo sapiens
  IC50: 53 nM

## N=C(N)c1ccc(C2=NO[C@@H](CC(=O)NC[C@H](NS(=O)(=O)c3ccccc3Br)C(=O)O)C2)cc1
Canis familiaris [10]
  inhibition in vivo at 0.1 mg/kg: 29%
Canis familiaris [4]
  inhibition in vivo at 0.1 mg/kg: 40%
Canis familiaris [5]
  inhibition in vivo at 0.1 mg/kg: 73%
Homo sapiens
  IC50: 36 nM

## Cc1noc(C)c1S(=O)(=O)N[C@@H](CNC(=O)C[C@H]1CC(c2ccc(C(=N)N)cc2)=NO1)C(=O)O
[7]
  Kd: 0.9 nM
Canis familiaris [11]
  inhibition in vivo at 0.1 mg/kg: 75%
Canis familiaris [12]
  inhibition in vivo at 0.1 mg/kg: 88%
Canis familiaris [8]
  IC50: 23 nM
Integrin alpha-V/beta-3
  IC50: > 10000 nM
[13]
  inhibition: < 5%
Canis familiaris [14]
  inhibition in vivo at 0.1 mg/kg: 54%
[9]
  Kd: 0.6 nM
Integrin alpha-4/beta-1
  IC50: > 100000 nM
[15]
  inhibition: < 15%
Homo sapiens
  IC50: 29 nM

## Cc1noc(C)c1S(=O)(=O)N[C@H](CNC(=O)C[C@H]1CC(c2ccc(C(=N)N)cc2)=NO1)C(=O)O
Canis familiaris [8]
  IC50: 25 nM
[16]
  Kd: 24.1 nM
[9]
  Kd: 5.9 nM
Homo sapiens
  IC50: 23 nM

## CCCCS(=O)(=O)N[C@@H](CNC(=O)CC1CC(c2ccc(C(=N)N)cc2)=NO1)C(=O)O (stereo partly drawn)
Homo sapiens
  IC50: 42 nM

## Cc1nc(C)c(S(=O)(=O)N[C@@H](CNC(=O)CC2CC(c3ccc(C(=N)N)cc3)=NO2)C(=O)O)s1 (stereo partly drawn)
Canis familiaris [6]
  inhibition in vivo at 0.025 mg/kg: 54%
Canis familiaris [1]
  inhibition in vivo at 0.025 mg/kg: 8%
Homo sapiens
  IC50: 36 nM

## N=C(N)c1ccc(C2=NOC(CC(=O)NC[C@H](NS(=O)(=O)c3cccs3)C(=O)O)C2)cc1 (stereo partly drawn)
Homo sapiens
  IC50: 24 nM

## N=C(N)c1ccc(C2=NOC(CC(=O)NC[C@H](NS(=O)(=O)c3ccccc3C(F)(F)F)C(=O)O)C2)cc1 (stereo partly drawn)
Canis familiaris [1]
  inhibition in vivo at 0.025 mg/kg: 45%

## CC(C)NS(=O)(=O)N[C@@H](CNC(=O)CC1CC(c2ccc(C(=N)N)cc2)=NO1)C(=O)O (stereo partly drawn)
Homo sapiens
  IC50: 51 nM

## Cn1cnc(S(=O)(=O)N[C@@H](CNC(=O)CC2CC(c3ccc(C(=N)N)cc3)=NO2)C(=O)O)c1 (stereo partly drawn)
Homo sapiens
  IC50: 110 nM

## Cc1noc(C)c1S(=O)(=O)N[C@H](CNC(=O)C[C@@H]1CC(c2ccc(C(=N)N)cc2)=NO1)C(=O)O
Canis familiaris [8]
  IC50: 170 nM
[16]
  Kd: 253 nM
[9]
  Kd: 186 nM
Homo sapiens
  IC50: 120 nM

## N=C(N)c1ccc(C2=NOC(CC(=O)NC[C@H](NS(=O)(=O)NCCc3ccccc3)C(=O)O)C2)cc1 (stereo partly drawn)
Homo sapiens
  IC50: 70 nM

## N=C(N)c1ccc(C2=NOC(CC(=O)NC[C@H](NS(=O)(=O)c3cccc4nsnc34)C(=O)O)C2)cc1 (stereo partly drawn)
Canis familiaris [1]
  inhibition in vivo at 0.025 mg/kg: 0%
Homo sapiens
  IC50: 91 nM

## N=C(N)c1ccc(C2=NOC(CC(=O)NC[C@H](NS(=O)(=O)c3ccc4ccccc4c3)C(=O)O)C2)cc1 (stereo partly drawn)
Homo sapiens
  IC50: 140 nM

## CN(Cc1ccccc1)S(=O)(=O)N[C@@H](CNC(=O)CC1CC(c2ccc(C(=N)N)cc2)=NO1)C(=O)O (stereo partly drawn)
Homo sapiens
  IC50: 86 nM

## Cc1cccc(S(=O)(=O)N[C@@H](CNC(=O)C[C@H]2CC(c3ccc(C(=N)N)cc3)=NO2)C(=O)O)c1
Canis familiaris [1]
  inhibition in vivo at 0.025 mg/kg: 24%
Canis familiaris [3]
  inhibition in vivo at 0.1 mg/kg: 78%
Canis familiaris [4]
  inhibition in vivo at 0.1 mg/kg: 60%
Canis familiaris [17]
  inhibition in vivo at 0.1 mg/kg: 94%
Homo sapiens
  IC50: 25 nM

## N=C(N)c1ccc(C2=NO[C@@H](CC(=O)NC[C@H](NS(=O)(=O)c3ccccc3)C(=O)O)C2)cc1
Homo sapiens
  IC50: 190 nM

— ChEMBL document CHEMBL1132701, “Orally active isoxazoline glycoprotein IIb/IIIa antagonists with extended duration of action” (J Med Chem, 1999)
